Values belong to the molecule of their own block, whether it stands above or below them.
Tests used:
[1] = tested on: DuPro; experiment: Macrocycle level in DuPro cells in 3 days after treatment with 0.5 uM concentration of the compound; Macrocycle level measured in per 10 lakh cells; type: functional, Homo sapiens
Outline: (§1)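 Log-phase DuPro cells grown in RPMI 1640 with 10% fetal calf serum were exposed to macrocycle at 0.5–4 μM for 3 or 5 days, harvested with trypsin/EDTA and counted. About 1×10^6 cells were washed in cold PBS, extracted in 2% perchloric acid and sonicated. Supernatant was dansylated (modified for ring NH) and analysed by C-18 HPLC with fluorescence detection. Untreated controls were run per experiment.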

[2] = tested on: DuPro; experiment: Macrocycle level in DuPro cells in 3 days after treatment with 2 uM concentration of the compound; Macrocycle level measured in per 10 lakh cells; type: functional, Homo sapiens; outline: as §1
[3] = tested on: DuPro; experiment: Macrocycle level in DuPro cells in 5 days after treatment with 0.5 uM concentration of the compound; Macrocycle level measured in per 10 lakh cells; type: functional, Homo sapiens; outline: as §1
[4] = tested on: DuPro; experiment: Macrocycle level in DuPro cells in 5 days after treatment with 2 uM concentration of the compound; Macrocycle level measured in per 10 lakh cells; type: functional, Homo sapiens; outline: as §1
[5] = tested on: DuPro; experiment: Spermidine level in DuPro cells in 5 days after treatment with 0.5 uM concentration of the compound; Spd level measured in per 10 lakh cells; type: functional, Homo sapiens; outline: as §1
[6] = tested on: PC-3; experiment: Inhibitory effect against growth of PC-3 human prostate cancer cell line; type: functional; details: read-out: ID50 (the source's name)
Outline: (§2)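 MTT growth assay. Trypsinized cells, 500 per well, seeded and incubated overnight at 37 °C in humidified 95% air/5% CO2. Serial macrocycle dilutions added, each concentration in quadruplicate, buffer controls in the outer columns, 6 days (144 h) of exposure. MTT 5 mg/mL added for 4 h, then overnight lysis in SDS/DMF/acetic acid buffer pH 4.8. Absorbance at 570 nm; ID50 derived.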

[7] = tested on: DuPro; experiment: Spermine level in DuPro cells in3 days after treatment with 1 uM concentration of the compound; Sm level measured in per 10 lakh cells; type: functional, Homo sapiens; outline: as §1
[8] = tested on: DuPro; experiment: Macrocycle level in DuPro cells at 3 days after treatment with 2 uM concentration of the compound; Macrocycle level measured in per 10 lakh cells; type: functional, Homo sapiens; outline: as §1
[9] = tested on: DuPro; experiment: Macrocycle level in DuPro cells at 5 days after treatment with 1 uM concentration of the compound; Macrocycle level measured in per 10 lakh cells; type: functional, Homo sapiens; outline: as §1
[10] = tested on: DuPro; experiment: Macrocycle level in DuPro cells at 5 days after treatment with 2 uM concentration of the compound; Macrocycle level measured in per 10 lakh cells; type: functional, Homo sapiens; outline: as §1
[11] = tested on: DuPro; experiment: Putrescine level in DuPro cells at 3 days after treatment with 2 uM concentration of the compound; Put level measured in per 10 lakh cells; type: functional, Homo sapiens; outline: as §1
[12] = tested on: DuPro; experiment: Putrescine level in DuPro cells at 5 days after treatment with 2 uM concentration of the compound; Put level measured in per 10 lakh cells; type: functional, Homo sapiens; outline: as §1
[13] = tested on: DuPro; experiment: Spermine level in DuPro cells at 3 days after treatment with 2 uM concentration of the compound; Sm level measured in per 10 lakh cells; type: functional, Homo sapiens; outline: as §1
[14] = tested on: DuPro; experiment: Spermine level in DuPro cells in 5 days after treatment with 1 uM concentration of the compound; Sm level measured in per 10 lakh cells; type: functional, Homo sapiens; outline: as §1
[15] = tested on: DuPro; experiment: Macrocycle level in DuPro cells at 3 days after treatment with 1 uM concentration of the compound; Macrocycle level measured in per 10 lakh cells; type: functional, Homo sapiens; outline: as §1
[16] = tested on: DuPro; experiment: Spermidine level in DuPro cells in 3 days after treatment with 1 uM concentration of the compound; Spd level measured in per 10 lakh cells; type: functional, Homo sapiens; outline: as §1
[17] = tested on: DuPro; experiment: Spermidine level in DuPro cells in 5 days after treatment with 1 uM concentration of the compound; Spd level measured in per 10 lakh cells; type: functional, Homo sapiens; outline: as §1
[18] = tested on: DuPro; experiment: Spermidine level in DuPro cells at 3 days after treatment with 2 uM concentration of the compound; Spd level measured in per 10 lakh cells; type: functional, Homo sapiens; outline: as §1
[19] = tested on: DuPro; experiment: Spermidine level in DuPro cells at 5 days after treatment with 2 uM concentration of the compound; Spd level measured in per 10 lakh cells; type: functional, Homo sapiens; outline: as §1
[20] = tested on: DuPro; experiment: Putrescine level in DuPro cells in 3 days after treatment with 1 uM concentration of the compound; Put level measured in per 10 lakh cells; type: functional, Homo sapiens; outline: as §1
[21] = tested on: DuPro; experiment: Spermine level in DuPro cells at 5 days after treatment with 2 uM concentration of the compound; Sm level measured in per 10 lakh cells; type: functional, Homo sapiens; outline: as §1
[22] = tested on: DuPro; experiment: Spermine level in DuPro cells in 3 days after treatment with 0.5 uM concentration of the compound; Sm level measured in per 10 lakh cells; type: functional, Homo sapiens; outline: as §1
[23] = tested on: DuPro; experiment: Macrocycle level in DuPro cells in 3 days after treatment with 1 uM concentration of the compound; Macrocycle level measured in per 10 lakh cells; type: functional, Homo sapiens; outline: as §1
[24] = tested on: DuPro; experiment: Macrocycle level in DuPro cells in 3 days after treatment with 4 uM concentration of the compound; Macrocycle level measured in per 10 lakh cells; type: functional, Homo sapiens; outline: as §1
[25] = tested on: DuPro; experiment: Macrocycle level in DuPro cells in 5 days after treatment with 1 uM concentration of the compound; Macrocycle level measured in per 10 lakh cells; type: functional, Homo sapiens; outline: as §1
[26] = tested on: DuPro; experiment: Macrocycle level in DuPro cells in 5 days after treatment with 4 uM concentration of the compound; Macrocycle level measured in per 10 lakh cells; type: functional, Homo sapiens; outline: as §1
[27] = tested on: DuPro; experiment: Inhibitory effect against growth of DuPro human prostate cancer cell line; type: functional; details: read-out: ID50 (the source's name); outline: as §2

IC50 [6]: 1140 nM
Structure (SMILES): CCCCCCCCCCCCCC1CC(=O)NCCCNCCCCCNCCCN1.Cl.Cl.Cl (stereo unspecified)
Polyamine level [1]: 26.96 nM | Polyamine level [2]: 17.2 nM | Polyamine level [3]: 26.84 nM | Polyamine level [4]: 10.24 nM | Polyamine level [5]: 5 pM

Structure (SMILES): CCCCCCCCCCCCCC1CC(=O)NCCCNCCCNCCCNCCCN1.Cl.Cl.Cl.Cl (stereo unspecified)
Polyamine level [7]: 0.088 nM | Polyamine level [8]: 5.99 nM | Polyamine level [9]: 46.77 nM | Polyamine level [10]: 49.31 nM | Polyamine level [11]: 0.02 nM | Polyamine level [12]: 0.011 nM | Polyamine level [13]: 0.094 nM | Polyamine level [14]: 0.043 nM | Polyamine level [15]: 10.09 nM | Polyamine level [16]: 0.029 nM | Polyamine level [17]: 0.014 nM | Polyamine level [18]: 0.027 nM | Polyamine level [19]: 0.018 nM | Polyamine level [20]: 4 pM | Polyamine level [21]: 0.053 nM

Structure (SMILES): CCCCCCCCCCCCCC1CC(=O)NCCCNCCCNCCCN1.Cl.Cl.Cl (stereo unspecified)
Polyamine level [1]: 47.57 nM | Polyamine level [2]: 49.07 nM | Polyamine level [3]: 35.91 nM | Polyamine level [4]: 42.34 nM | Polyamine level [22]: 3 pM

IC50 [6]: 1700 nM
Structure (SMILES): CCCCCCCCCCCCCC1CC(=O)NCCCNCCCCN1.Cl.Cl (stereo unspecified)
Polyamine level [23]: 17 nM | Polyamine level [24]: 22.1 nM | Polyamine level [25]: 24 nM | Polyamine level [26]: 32 nM | IC50 [27]: 1800 nM

Structure (SMILES): CCCCCCCCCCCCCC1CC(=O)NCCCNCCCCNCCCN1.Cl.Cl.Cl (stereo unspecified)
Polyamine level [23]: 2.79 nM | Polyamine level [2]: 25.07 nM | Polyamine level [25]: 17.2 nM | Polyamine level [4]: 21.47 nM
